ALR H2O2 inh = human ALR oxidase inhibition via reduced H2O2 | 3.8% of 290,000 active | purified ALR, DTT oxidation, H2O2 HRP-luminol luminescence | inhibition, % (concentration not given with the values);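 active means mean replicate inhibition above about 79%, with every replicate also reaching it, limit read from the data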
Target sequence (P55789 whole entry, looked up): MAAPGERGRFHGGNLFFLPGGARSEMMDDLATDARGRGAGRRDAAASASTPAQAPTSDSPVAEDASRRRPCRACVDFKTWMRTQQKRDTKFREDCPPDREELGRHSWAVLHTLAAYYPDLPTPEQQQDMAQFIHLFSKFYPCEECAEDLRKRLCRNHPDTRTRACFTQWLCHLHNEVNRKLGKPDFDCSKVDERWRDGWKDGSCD
PfM18AAP inh = PfM18AAP enzyme inhibition. 1.2% of 290,000 active. recombinant PfM18AAP, H-Glu-NHMec fluorogenic cleavage. inhibition, % at 7.35 µM;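 active means inhibition above the campaign mean inhibition over all tested compounds plus 3 SD, cut at about 28% in these data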;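 further: 0% = plate median of test compound wells and 100% = 2 mM ZnCl2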
NS3 helicase inh = inhibitors of Hepatitis C virus NS3 helicase. NS3 helicase DNA unwinding, Cy5 molecular beacon fluorescence. inhibition, % at 10.9 µM. 0.56% of 290,000 active. AID 1800;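 active means inhibition above the mean of all tested compounds plus 3 SD, set per campaign, cut at about 35% in these data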;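 further: 0% = DMSO wells and 100% = thioflavine S control wells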
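Measured by: Cy5 fluorescence, 0 and 60 min reads / Assay system: NS3 helicase fragment of HCV / Control set: low DMSO, high thioflavine S at 110 µM / Times: 1 h reaction at 25 °C, ATP-initiated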
HCV core dimer = blocks dimerization of HCV core protein. AID 1899. TR-FRET GST/Flag-core106 dimerization, 1536-well. inhibition, % at 5 µM. 0.33% of 300,000 active;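 active means inhibition above the mean of all tested compounds plus 3 SD, set per screening campaign, cut at about 45% in these data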
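Assay system: tagged HCV core106 pair (GST and Flag); medium: KF-containing HEPES buffer, pH 7.45, DTT, CHAPS, BSA; also added: Eu donor and XL665 acceptor anti-tag antibodies; dosing: 5 µM single dose; timing: compound-protein-antibody incubation 4 h at 22.5 °C; signal: TR-FRET 671 and 617 nm emission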
EBNA-1 inh = blocks EBNA-1 binding to DNA; 0.34% of 300,000 active; inhibition, % at 14.8 µM; EBNA-1 DNA binding, fluorescence polarization; in the data active means inhibition above about 28%
ZTA counter = counter-screen for EBNA-1 inhibitors: inhibitors of Epstein-Barr virus ZTA. ZTA-DNA binding, fluorescence polarization. inhibition, % at 11 µM. 0.15% of 320,000 active; in the data active means inhibition above about 33%
Target sequence (P03206 whole entry, looked up): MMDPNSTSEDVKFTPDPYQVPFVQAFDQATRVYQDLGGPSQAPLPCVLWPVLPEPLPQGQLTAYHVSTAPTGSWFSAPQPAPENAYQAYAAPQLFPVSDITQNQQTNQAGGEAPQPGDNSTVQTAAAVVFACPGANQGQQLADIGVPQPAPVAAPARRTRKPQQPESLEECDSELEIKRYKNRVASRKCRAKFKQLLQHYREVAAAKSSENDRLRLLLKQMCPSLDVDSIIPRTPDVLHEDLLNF
EBNA-1 confirm = EBNA-1 (EBV) inhibition, confirmation; shares compounds with EBNA-1 inh; Recombinant EBNA-1 DBD, Cy5-DNA fluorescence polarization; inhibition, % at 14.8 µM; 35% of 830 active;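 active means mean inhibition across replicates above a set limit taken from the earlier primary screen, cut at about 28% in these data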;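 further: plate controls were EBNA-1 protein with DMSO for no effect and wells lacking EBNA-1 for full effect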
ZTA DNA inh trip = blocks Epstein-Barr virus ZTA in triplicate, EBNA-1 counter-screen; 830 tested, under 10 active; Zta-ZRE DNA binding, Cy5 fluorescence polarization; AID 2328; shares compounds with EBNA-1 inh; inhibition, % at 11.1 µM;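 active means mean inhibition over triplicates above a set limit taken from the primary EBNA-1 screen, cut at about 37% in these data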;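 further: purified full length Zta protein with Cy5 labeled ZRE DNA probe; 0% = Zta with DMSO and 100% = wells lacking Zta protein; inhibitors lower polarization by freeing the labeled DNA probe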
Active calls of the source: *; i = inactive; . = no result given; ! = repeats disagree. Only some compounds are listed: those with a hit (about 5.2% of all), similar ones and a draw of the others.

SMILES	ALR H2O2 inh	PfM18AAP inh	NS3 helicase inh	HCV core dimer	EBNA-1 inh	ZTA counter	EBNA-1 confirm	ZTA DNA inh trip
O=C(c1ccc2c(=O)n(Cc3ccco3)c(=S)[nH]c2c1)N1CCN(c2ccccc2)CC1	7.5	-6.1	0.8	3.7	40.3*	-26.6	-1.5	-0.8
NS(=O)(=O)c1ccc(CCNC(=O)C2CCC(CNS(=O)(=O)c3ccc(Br)s3)CC2)cc1 (centres undefined)	-4.1	-2.9	0.8	-4.0	59.5*	-13.1	24.1	-5.9
O=S(=O)(Nc1nc2ccccc2nc1NCc1ccco1)c1ccc(Cl)cc1	5.3	23.6	28.9	19.8	8.0	6.4	.	.
CCC(C)NC(=O)c1ccc([N+](=O)[O-])c(Cl)c1 (centres undefined)	.	-0.7	0.2	3.8	27.5*	-5.9	-4.5	-2.9
CCn1nnc(-c2ccccc2NC(=O)c2cccc(-n3cnnn3)c2)n1	0.3	11.8	5.3	1.3	87.4*	-1.3	83.3*	10.1
COc1ccc(CC(=O)NCc2csc(-c3cccs3)n2)cc1OC	-4.2	-4.9	-3.9	4.9	5.5	9.1	.	.
O=C(NN=C1CCCC1)c1cc(Br)ccc1O	74.8	-0.8	0.0	2.4	3.5	2.2	.	.
C=CCNC(=O)c1onc(CSc2ccccc2C)c1C(=O)O	45.8	-3.1	2.8	-6.2	-1.2	7.6	.	.
CC(C)(C)c1nc(SCC(=O)Nc2ccc3c(c2)OCCO3)c2ccccc2n1	-62.1	2.0	16.3	8.7	45.8*	-2.8	15.6	2.7
COc1ccc2nc(NC(=O)CSc3nnc(C)s3)sc2c1	-25.6	4.0	-6.1	2.9	28.7*	-7.7	6.8	-1.2
COc1ccc(-c2cc(CCCC(=O)NCCc3ccc(OC)cc3OC)no2)cc1	-13.0	-4.3	-4.8	0.4	36.1*	1.1	46.1*	13.3
CSc1ncc(C(=O)Nc2ccccc2F)c(-c2ccccc2)n1	-7.9	-2.9	-12.4	-1.6	13.2	7.7	.	.
Ic1ccc(N2CCN(Cc3c[nH]c4ncccc34)CC2)cc1	37.3	.	.	-5.8	5.4	-11.7	.	.
Cc1ccc(S(=O)(=O)NN2C(=O)/C(=C/c3cccc(F)c3)SC2=S)cc1	51.1	-3.2	28.1	-3.3	2.3	10.6	.	.
COC(=O)c1cc(OC)c(OC)cc1NC(=O)c1cc(C(C)(C)C)oc1C	-3.5	-2.9	0.6	2.2	1.5	22.0	.	.
COc1cccc(/C=N/NC(=O)C(=O)Nc2ccccc2OC(F)(F)C(F)F)c1	1.9	10.9	10.8	5.4	30.0*	12.5	24.3	5.1
CC(=O)C(/C=N/c1cc(-c2ccc(C)cc2)nn1-c1ccccc1)=C(\C)O	.	-4.2	-5.8	11.1	30.1*	-1.3	50.0*	4.2
O=C(Nc1cc(Cl)cc(Cl)c1)c1ccc(Cn2c(=O)[nH]c3ccsc3c2=O)cc1	0.3	2.2	-2.3	18.1	35.8*	-2.2	29.4*	-4.9
Cc1ccc(NC(=O)COc2cccc3c2OC(C)(C)C3)c(O)c1	48.2	.	.	.	.	-1.5	.	.
COc1ccc(/C=C2\C(=N)N3N=C(CC(=O)N4CCOCC4)SC3=NC2=O)cc1	-6.2	-0.8	8.2	-9.3	-5.6	-25.0	.	.
COc1cccc(-n2nnc3c(=O)n(Cc4ccc(Br)cc4)cnc32)c1	-1.6	1.7	5.0	10.7	35.3*	6.9	7.2	8.2
CCOC(=O)c1sc(N2C(=O)C(O)=C(C(=O)c3ccc(C)o3)C2c2cccc([N+](=O)[O-])c2)nc1C (centres undefined)	11.9	-17.0	1.4	21.9	32.7*	23.1	17.0	-20.4
C[C@H](CO)N1C[C@H](C)[C@@H](CN(C)Cc2ccncc2)Oc2ccc(NC(=O)CCCCCC(=O)Nc3ccccc3N)cc2C1=O	-2.9	.	.	.	.	.	.	.
Cc1cccc(C)c1NC(=O)COc1ccc2c(C)c(Cc3ccccc3)c(=O)oc2c1	-0.8	-3.3	0.6	20.2	67.7*	11.3	7.1	-5.3
C=CCNC(=S)N/N=C/c1ccc(-c2ccc(Br)cc2)o1	.	9.9	15.0	-1.5	15.6	12.5	.	.
SMILES	ALR H2O2 inh	PfM18AAP inh	NS3 helicase inh	HCV core dimer	EBNA-1 inh	ZTA counter	EBNA-1 confirm	ZTA DNA inh trip
NS(=O)(=O)c1ccc(NC(=S)Nc2ccn(Cc3cccc4ccccc34)n2)cc1	-10.8	-6.5	-2.0	10.4	29.4*	-1.4	33.8*	-4.3
Cc1ccc(OCC(=O)NN=C2c3ccccc3-c3ccccc32)cc1	-9.4	1.4	-0.3	2.5	4.2	15.6	.	.
Cc1ccc2c(c1)C(=O)CCCCC(=O)N2	-6.7	0.9	3.2	-1.2	-12.8	-10.7	.	.
O=C(CCCCCNc1nc(=S)[nH]c2ccccc12)NCCc1ccc(Cl)cc1	1.1	3.1	-6.6	9.4	66.1*	3.1	67.9*	2.4
Cc1cccc(NC(=O)c2cc(S(=O)(=O)N3CCc4ccccc43)cn2C)c1C	1.1	-1.4	4.9	7.1	27.6*	9.9	39.1*	-7.5
Cc1cc(C(=O)N/N=C/c2ccc(-c3cccc(Br)c3)o2)n[nH]1	-5.4	-2.4	-2.6	-0.4	35.4*	-1.3	15.5	16.8
O=C1CSC(c2cccc([N+](=O)[O-])c2)N1c1ccccc1F (centres undefined)	-9.5	1.4	7.0	1.8	4.9	21.1	.	.
Cc1sc2ncnc(SCC(=O)NNC(=O)COc3cccc4ccccc34)c2c1C	-21.1	3.9	-4.5	3.8	119.0*	16.7	97.9*	-11.5
CC1CCN(S(=O)(=O)c2ccc(-c3nnc(SCc4cccnc4)o3)cc2)CC1	-1.2	4.1	1.9	3.6	44.3*	7.3	21.3	-7.3
COCCSc1ccccc1C(=O)N1CCc2ccccc2C1	3.1	-0.3	-12.8	0.5	-5.9	3.6	.	.
N#CCc1ccc(NC(=O)CSc2nnc(C3CC3)n2C2CC2)cc1	-4.5	.	.	.	.	-3.9	.	.
COC(=O)c1ccc2c(=O)[nH]c(CSc3nc(-c4ccc(F)cc4)cs3)nc2c1	-3.4	-1.8	5.1	-13.0	59.6*	-17.2	34.1*	11.8
O=C(c1ccc(S(=O)(=O)N2CCCCCC2)cc1)N1CCC(CN2C(=O)c3cccc4cccc(c34)C2=O)CC1	-9.0	5.6	-9.7	28.1	30.3*	4.2	-4.5	3.7
Cc1ccccc1CC(=O)Nc1ccc(S(=O)(=O)N2CCOCC2)cc1	-0.4	-8.9	6.6	-2.8	-5.2	-5.2	.	.
COc1cc(CNC2CCCCCCC2)cc(Cl)c1OC	-1.5	-17.2	-16.0	1.8	89.9*	2.3	-3.4	2.1
CC1(C)CC(=O)C=C(NNC(=O)OC(C)(C)C)C1	4.9	-1.8	4.0	-0.4	-1.2	-1.4	.	.

Screening data from PubChem.
